Measurements as given in ChEMBL document CHEMBL1129643 (J Med Chem, 1996).
pIC50: −log10 of the molar value.

Assays:
[1] = biological target: T1, Alpha-1A adrenergic receptor (Rattus norvegicus, UniProt P43140); assay: Binding affinity to the alpha-1 adrenergic receptor using a radioligand [3H]prazosin binding assay in rat brain membranes; type: cell membranes
T1 sequence (P43140 whole entry): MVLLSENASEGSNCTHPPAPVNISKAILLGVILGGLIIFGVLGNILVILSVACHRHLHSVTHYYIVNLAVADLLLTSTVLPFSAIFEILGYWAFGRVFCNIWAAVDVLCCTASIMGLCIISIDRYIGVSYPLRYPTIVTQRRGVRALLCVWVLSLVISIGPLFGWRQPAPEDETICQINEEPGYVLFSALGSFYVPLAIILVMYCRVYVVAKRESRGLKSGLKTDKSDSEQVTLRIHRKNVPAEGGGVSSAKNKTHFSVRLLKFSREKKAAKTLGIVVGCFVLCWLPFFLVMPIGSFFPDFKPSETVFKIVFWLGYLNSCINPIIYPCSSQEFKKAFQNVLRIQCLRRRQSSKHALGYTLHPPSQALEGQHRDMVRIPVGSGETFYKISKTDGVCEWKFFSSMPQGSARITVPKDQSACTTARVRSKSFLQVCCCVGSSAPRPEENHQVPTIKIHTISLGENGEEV

[2] = biological target: 5-hydroxytryptamine receptor 2A (Rattus norvegicus, UniProt P14842); assay: Binding affinity to serotonin 5-hydroxytryptamine 2A receptors using a radioligand [3H]ketanserin binding assay in rat cortical membranes; type: cell membranes
Sequence of 5-hydroxytryptamine receptor 2A (P14842 whole entry): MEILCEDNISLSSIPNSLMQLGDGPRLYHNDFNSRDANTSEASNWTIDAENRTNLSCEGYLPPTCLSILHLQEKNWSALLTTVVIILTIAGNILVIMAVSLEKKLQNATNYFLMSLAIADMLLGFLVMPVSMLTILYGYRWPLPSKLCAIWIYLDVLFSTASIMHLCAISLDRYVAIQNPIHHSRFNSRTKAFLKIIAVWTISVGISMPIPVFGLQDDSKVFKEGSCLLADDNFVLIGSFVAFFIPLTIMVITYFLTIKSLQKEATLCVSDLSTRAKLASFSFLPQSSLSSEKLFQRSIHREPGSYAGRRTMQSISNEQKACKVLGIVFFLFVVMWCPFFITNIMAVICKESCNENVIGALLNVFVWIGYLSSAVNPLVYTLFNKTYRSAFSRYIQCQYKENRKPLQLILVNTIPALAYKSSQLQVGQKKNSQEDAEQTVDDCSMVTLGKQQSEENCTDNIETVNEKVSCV

[3] = biological target: D(2) dopamine receptor (Rattus norvegicus, UniProt P61169); assay: Binding affinity to dopamine receptor D2 using a [3H]-spiperone binding assay in rat cortical membranes; type: cell membranes
Sequence of D(2) dopamine receptor (P61169 whole entry): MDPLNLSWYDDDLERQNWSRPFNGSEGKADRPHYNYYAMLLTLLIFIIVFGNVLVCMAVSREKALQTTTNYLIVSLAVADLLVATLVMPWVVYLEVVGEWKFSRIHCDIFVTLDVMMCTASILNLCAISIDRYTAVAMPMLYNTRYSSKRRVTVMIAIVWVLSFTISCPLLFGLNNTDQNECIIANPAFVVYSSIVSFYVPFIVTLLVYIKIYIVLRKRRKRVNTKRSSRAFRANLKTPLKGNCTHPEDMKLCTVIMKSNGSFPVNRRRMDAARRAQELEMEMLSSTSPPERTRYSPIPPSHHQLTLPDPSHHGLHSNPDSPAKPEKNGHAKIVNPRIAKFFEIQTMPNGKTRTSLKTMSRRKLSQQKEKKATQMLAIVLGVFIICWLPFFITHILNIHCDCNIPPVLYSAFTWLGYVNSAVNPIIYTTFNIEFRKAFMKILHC

[4] = test system: Rattus norvegicus; assay: Antagonism of Pergolide-Induced Circling Behavior in rats with unilateral 6-OHDA Lesions after 2 hr of sc injection; type: functional
Procedure, shortened: (§1)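 Rats with unilateral 6-OHDA lesions were given pergolide (0.050 µmol/kg, sc) to induce contralateral circling. Test compound was injected sc 2 h before pergolide. The effect of each dose was expressed as percent of the mean of control sessions held one week before and one week after the test session for each rat. At least four rats were used per dose.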

[5] = test system: Rattus norvegicus; assay: Effective dose was measured to inhibit 50% of quipazine induced head twitches in rat after 2 hr of subcutaneous administration; type: functional; conditions: sc
Procedure, shortened: (§2)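 Rats received test compound sc or po, 2 or 24 h before quipazine (15 µmol/kg, sc). Head twitches were counted 30–40 min after quipazine. Counts were expressed as percent of a quipazine-treated control group, with at least four animals per dose.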

[6] = test system: Rattus norvegicus; assay: Effective dose was measured to inhibit 50% of quipazine induced head twitches in rat after 24 hr r of subcutaneous administration; type: functional; conditions: sc; procedure, shortened: as §2
[7] = test system: Rattus norvegicus; assay: Effective dose was measured to inhibit 50% of quipazine induced head twitches in rat after 24 hr of peroral administration; conditions: po
[8] = test system: Rattus norvegicus; assay: Effective dose was measured to inhibit 50% of quipazine induced head twitches in rat after 24 hr r of peroral administration; type: functional; conditions: po; procedure, shortened: as §2
[9] = species on record: Rattus norvegicus; assay: Effective dose was measured as fifty percent inhibition of Pergolide induced rotations in rat; type: functional; procedure, shortened: as §1

| pIC50 [1] | pIC50 [2] | pIC50 [3] | Compound | further results |
| --- | --- | --- | --- | --- |
| 7.64 |  |  | CN(CCN1CCNC1=O)Cc1cn(-c2ccc(F)cc2)c2ccc(Cl)cc12 |  |
| 7.37 |  |  | CN(CCCc1cn(-c2ccc(F)cc2)c2ccc(Cl)cc12)CCN1CCNC1=O |  |
| 6.22 |  |  | CC(C)N1CCN(CCN(C)CCOc2cn(-c3ccc(F)cc3)c3cc(Cl)ccc23)C1=O |  |
| 7.82 |  |  | CN(CCc1cn(-c2ccc(F)cc2)c2ccc(Cl)cc12)CCN1CCNC1=O |  |
| 7.85 | 9.02 | 6.23 | CN(CCc1cn(-c2ccc(F)cc2)c2cc(Cl)ccc12)CCN1CCNC1=O |  |
| 6.51 | 7.00 | 5.32 | CN(C)CCCCc1cn(-c2ccc(F)cc2)c2ccc(Cl)cc12 |  |
| 6.09 | 7.38 |  | CN(C)CCSc1cn(-c2ccc(F)cc2)c2ccc(Cl)cc12 |  |
| 7.14 |  |  | CN(C)CCCc1cn(-c2ccc(F)cc2)c2ccc(Cl)cc12 |  |
| 6.82 | 7.00 | 8.62 | CN1CCN(CCOc2cn(-c3ccc(F)cc3)c3ccc(Cl)cc23)CC1 | ED50 [4]: 0.048 µmol/kg |
| 6.19 |  | 6.10 | CN(CCSc1cn(-c2ccc(F)cc2)c2ccc(Cl)cc12)CCN1CCNC1=O |  |
| 7.49 |  |  | Fc1ccc(-n2cc(OCCN3CCCCC3)c3cc(Cl)ccc32)cc1 |  |
| 7.77 |  |  | CN(C)CCOc1cn(-c2ccc(F)cc2)c2ccc(Cl)cc12 |  |
| 7.74 |  |  | CN(C)Cc1cn(-c2ccc(F)cc2)c2ccc(Cl)cc12 |  |
| 6.40 | 8.24 | 6.72 | CC(C)N1CCN(CCN(C)CCc2cn(-c3ccc(F)cc3)c3cc(Cl)ccc23)C1=O |  |
|  |  |  | CC(C)N1CCN(CCN2CCC(c3cn(-c4ccc(F)cc4)c4cc(Cl)ccc34)CC2)C1=O | ED50 [5]: 0.11 µmol/kg; ED50 [4]: > 17 µmol/kg; ED50 [6]: 0.052 µmol/kg; ED50 [7]: 0.055 µmol/kg |
| < 7.00 | 7.57 | 7.62 | CN(C)CCCOc1cn(-c2ccc(F)cc2)c2ccc(Cl)cc12 |  |
| < 7.00 | 6.96 | 7.70 | CN(CCCCN1CCNC1=O)Cc1cn(-c2ccc(F)cc2)c2ccc(Cl)cc12 |  |
| 7.27 | 8.72 | 6.40 | CN(CCCN1CCNC1=O)CCc1cn(-c2ccc(F)cc2)c2cc(Cl)ccc12 | ED50 [5]: 4.7 µmol/kg; ED50 [6]: 8.5 µmol/kg |
| 6.96 |  |  | Fc1ccc(-n2cc(OCCN3CCOCC3)c3cc(Cl)ccc32)cc1 |  |
| 7.39 |  |  | CN(CCOc1cn(-c2ccc(F)cc2)c2cc(Cl)ccc12)CCN1CCNC1=O | ED50 [5]: 0.63 µmol/kg; ED50 [8]: 0.25 µmol/kg |
| 7.06 |  |  | C#CCN(CCOc1cn(-c2ccc(F)cc2)c2ccc(Cl)cc12)CCN1CCNC1=O |  |
| 6.77 |  |  | CN(C)CCOc1cn(-c2ccc(F)cc2)c2cc(Cl)ccc12 |  |
| 7.85 |  |  | CN(CCCN1CCNC1=O)CCc1cn(-c2ccc(F)cc2)c2ccc(Cl)cc12 |  |
| 7.92 |  |  | CCN(CCOc1cn(-c2ccc(F)cc2)c2ccc(Cl)cc12)CCN1CCNC1=O |  |
| 8.24 |  |  | CN(CCOc1cn(-c2ccc(F)cc2)c2ccc(Cl)cc12)CCN1CCNC1=O | ED50 [5]: 0.32 µmol/kg; ED50 [4]: 3.6 µmol/kg; ED50 [6]: > 9.1 µmol/kg |
|  | 7.31 |  | CNc1cc(OC)c(C(=O)N[C@H]2CCN(Cc3ccccc3)[C@H]2C)cc1Cl [NEMONAPRIDE] | ED50 [4]: 0.0057 µmol/kg |
|  |  |  | Cc1nc2sccn2c(=O)c1CCN1CCC(=C(c2ccc(F)cc2)c2ccc(F)cc2)CC1 [RITANSERIN] | ED50 [5]: 0.1 µmol/kg; ED50 [9]: > 21 µmol/kg; ED50 [6]: 0.98 µmol/kg |
|  |  |  | O=C1NCCN1CCN1CCC(c2cn(-c3ccc(F)cc3)c3ccc(Cl)cc23)CC1 [SERTINDOLE] | ED50 [5]: 0.035 µmol/kg; ED50 [4]: 3.7 µmol/kg; ED50 [8]: 0.039 µmol/kg; ED50 [6]: 0.03 µmol/kg |

| Compound | pIC50 [1] | pIC50 [2] | pIC50 [3] | further results |
| --- | --- | --- | --- | --- |
| CN(C)CCc1cn(-c2ccc(F)cc2)c2cc(Cl)ccc12 | 6.89 | 8.26 | 6.19 |  |
| CN(C)CCc1cn(-c2ccc(F)cc2)c2ccc(Cl)cc12 | 7.40 |  |  |  |
